Values after ≈ are worked out from the molar mass of the structure shown. Active and inactive are the calls of the source. The calls are words filed in the database; no cut-off is given here.
How the values were obtained:
Aspergillus niger [1] = assay: Antifungal activity against Aspergillus niger NCIM 1196 by standard agar plate method; assay type: functional
Procedure, shortened: (§1)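 Read-out was the minimum inhibitory concentration (MIC) on agar plates, with miconazole and fluconazole run as reference antifungal standards.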

Candida albicans = assay: Antifungal activity against Candida albicans NCIM 347 by standard agar plate method; assay type: functional; procedure, shortened: as §1
Fusarium oxysporum [2] = assay: Antifungal activity against Fusarium oxysporum NCIM 1332 by standard agar plate method; assay type: functional; procedure, shortened: as §1
Cryptococcus neoformans [3] = assay: Antifungal activity against Cryptococcus neoformans NCIM 576 by standard agar plate method; assay type: functional; procedure, shortened: as §1
Aspergillus flavus [4] = assay: Antifungal activity against Aspergillus flavus NCIM 539 by standard agar plate method; assay type: functional; procedure, shortened: as §1
Cryptococcus neoformans [5] = assay: Antifungal activity against Cryptococcus neoformans NCIM 576 up to 200 ug/mL by standard agar plate method; assay type: functional, organism-based; procedure, shortened: as §1
Aspergillus flavus [6] = assay: Antifungal activity against Aspergillus flavus NCIM 539 up to 200 ug/mL by standard agar plate method; assay type: functional, organism-based; procedure, shortened: as §1
Aspergillus niger [7] = assay: Antifungal activity against Aspergillus niger NCIM 1196 up to 200 ug/mL by standard agar plate method; assay type: functional, organism-based; procedure, shortened: as §1
Fusarium oxysporum [8] = assay: Antifungal activity against Fusarium oxysporum NCIM 1332 up to 200 ug/mL by standard agar plate method; assay type: functional, organism-based; procedure, shortened: as §1

| Structure (SMILES) | MIC (Aspergillus niger [1]) [µg/mL] | MIC (Candida albicans) [µg/mL] | MIC (Fusarium oxysporum [2]) [µg/mL] | MIC (Cryptococcus neoformans [3]) [µg/mL] | MIC (Aspergillus flavus [4]) [µg/mL] | MIC (Cryptococcus neoformans [5]) | MIC (Aspergillus flavus [6]) | MIC (Aspergillus niger [7]) | MIC (Fusarium oxysporum [8]) |
| --- | --- | --- | --- | --- | --- | --- | --- | --- | --- |
| CN1CCC(n2cc(-c3nnc(-c4ccccc4)c(-c4ccccc4)n3)nn2)CC1 | 12.5 (≈ 31.4 µM) | 25 (≈ 62.9 µM) | 30 (≈ 75.5 µM) | 25 (≈ 62.9 µM) | 17.5 (≈ 44 µM) |  |  |  |  |
| OC(Cn1cncn1)(Cn1cncn1)c1ccc(F)cc1F [FLUCONAZOLE] | 10 (≈ 32.7 µM) | 5 (≈ 16.3 µM) | 5 (≈ 16.3 µM) | 5 (≈ 16.3 µM) | 5 (≈ 16.3 µM) |  |  |  |  |
| CCN1CCC(n2cc(-c3nnc(-c4ccccc4)c(-c4ccccc4)n3)nn2)CC1 | 12.5 (≈ 30.4 µM) | 25 (≈ 60.8 µM) | 25 (≈ 60.8 µM) | 35 (≈ 85.1 µM) | 12.5 (≈ 30.4 µM) |  |  |  |  |
| Clc1ccc(COC(Cn2ccnc2)c2ccc(Cl)cc2Cl)c(Cl)c1 (stereo not given) [MICONAZOLE] | 12.5 (≈ 30 µM) | 25 (≈ 60.1 µM) | 25 (≈ 60.1 µM) | 25 (≈ 60.1 µM) | 12.5 (≈ 30 µM) |  |  |  |  |
| CC(=O)N1CCC(n2cc(-c3nnc(-c4ccccc4)c(-c4ccccc4)n3)nn2)CC1 | 20 (≈ 47 µM) | 35 (≈ 82.3 µM) | 40 (≈ 94 µM) |  | 20 (≈ 47 µM) | inactive |  |  |  |
| CCCC(=O)N1CCC(n2cc(-c3nnc(-c4ccccc4)c(-c4ccccc4)n3)nn2)CC1 | 40 (≈ 88.2 µM) | 62.5 (≈ 138 µM) | 65 (≈ 143 µM) | 75 (≈ 165 µM) | 35 (≈ 77.2 µM) |  |  |  |  |
| O=C(c1ccccc1)N1CCC(n2cc(-c3nnc(-c4ccccc4)c(-c4ccccc4)n3)nn2)CC1 | 15 (≈ 30.8 µM) | 30 (≈ 61.5 µM) | 30 (≈ 61.5 µM) | 55 (≈ 113 µM) | 17.5 (≈ 35.9 µM) |  |  |  |  |
| c1ccc(CN2CCC(n3cc(-c4nnc(-c5ccccc5)c(-c5ccccc5)n4)nn3)CC2)cc1 | 95 (≈ 201 µM) | 40 (≈ 84.5 µM) | 60 (≈ 127 µM) |  |  | inactive | inactive |  |  |
| CCC(=O)N1CCC(n2cc(-c3nnc(-c4ccccc4)c(-c4ccccc4)n3)nn2)CC1 | 20 (≈ 45.5 µM) | 50 (≈ 114 µM) | 50 (≈ 114 µM) |  | 20 (≈ 45.5 µM) | inactive |  |  |  |
| Cc1ccc(S(=O)(=O)N2CCC(n3cc(-c4nnc(-c5ccccc5)c(-c5ccccc5)n4)nn3)CC2)cc1 | 47.5 (≈ 88.3 µM) | 90 (≈ 167 µM) | 100 (≈ 186 µM) | 150 (≈ 279 µM) | 35 (≈ 65.1 µM) |  |  |  |  |
| CS(=O)(=O)N1CCC(n2cc(-c3nnc(-c4ccccc4)c(-c4ccccc4)n3)nn2)CC1 |  | 50 (≈ 108 µM) | 60 (≈ 130 µM) |  | 30 (≈ 65 µM) | inactive |  | inactive |  |
| c1ccc(-c2nnc(-c3cn(C4CCNCC4)nn3)nc2-c2ccccc2)cc1 | 42.5 (≈ 111 µM) | 30 (≈ 78.2 µM) | 40 (≈ 104 µM) | 45 (≈ 117 µM) | 37.5 (≈ 97.8 µM) |  |  |  |  |
| O=C(c1ccc(Cl)cc1)N1CCC(n2cc(-c3nnc(-c4ccccc4)c(-c4ccccc4)n3)nn2)CC1 | 12.5 (≈ 23.9 µM) | 25 (≈ 47.9 µM) | 25 (≈ 47.9 µM) | 30 (≈ 57.5 µM) | 15 (≈ 28.7 µM) |  |  |  |  |
| CC(C)(C)OC(=O)N1CCC(n2cc(-c3nnc(-c4ccccc4)c(-c4ccccc4)n3)nn2)CC1 |  | 70 (≈ 145 µM) |  | 100 (≈ 207 µM) | 55 (≈ 114 µM) |  |  | inactive | inactive |

From ChEMBL document CHEMBL1153223, “One pot synthesis and SAR of some novel 3-substituted 5,6-diphenyl-1,2,4-triazines as antifungal agents” (2010)
